One block for each compound: values may come before it. The source made the active and inactive calls. No cut-off for these calls is given here.
Experiments:
[1] = molecular target: Epidermal growth factor receptor (Homo sapiens, UniProt P00533); test: Inhibition of EGFR up to 100 uM
Procedure, shortened: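 Buffer: HEPES-NaOH pH 7.5, Mg2+/Mn2+, vanadate, DTT, PEG20000, 1% DMSO. Incubated 30 °C for 80 min, stopped with 2% H3PO4, washed, and scintillation-counted. IC50 from 10 concentrations in singlicate.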

[2] = molecular target: MAP kinase-activated protein kinase 5 (Homo sapiens) (UniProt Q8IW41); test: Inhibition of PRAK at 10 uM
[3] = molecular target: Homeodomain-interacting protein kinase 2 (Homo sapiens) (UniProt Q9H2X6); test: Inhibition of human HIPK2 at 10 uM
[4] = Inhibition of PKBbeta S474D mutant at 10 uM
[5] = molecular target: Dual specificity mitogen-activated protein kinase kinase 1 (Oryctolagus cuniculus) (UniProt P29678); test: Inhibition of rabbit MKK1 at 10 uM
Chain of Dual specificity mitogen-activated protein kinase kinase 1 (Oryctolagus cuniculus) (P29678 whole entry): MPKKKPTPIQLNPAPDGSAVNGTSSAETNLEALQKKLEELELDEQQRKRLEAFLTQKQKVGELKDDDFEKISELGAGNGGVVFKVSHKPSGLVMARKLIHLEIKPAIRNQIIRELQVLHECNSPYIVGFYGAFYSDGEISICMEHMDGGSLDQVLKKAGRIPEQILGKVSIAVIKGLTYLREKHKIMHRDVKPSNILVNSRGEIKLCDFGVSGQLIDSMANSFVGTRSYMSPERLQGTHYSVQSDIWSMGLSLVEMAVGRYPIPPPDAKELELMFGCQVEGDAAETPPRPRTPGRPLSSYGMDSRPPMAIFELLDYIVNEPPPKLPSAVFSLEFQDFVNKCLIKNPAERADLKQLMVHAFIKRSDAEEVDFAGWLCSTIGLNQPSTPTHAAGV

[6] = molecular target: Mitogen-activated protein kinase 9 (Homo sapiens) (UniProt P45984); test: Inhibition of human JNK2 at 10 uM
Chain of Mitogen-activated protein kinase 9 (Homo sapiens) (P45984 whole entry, looked up): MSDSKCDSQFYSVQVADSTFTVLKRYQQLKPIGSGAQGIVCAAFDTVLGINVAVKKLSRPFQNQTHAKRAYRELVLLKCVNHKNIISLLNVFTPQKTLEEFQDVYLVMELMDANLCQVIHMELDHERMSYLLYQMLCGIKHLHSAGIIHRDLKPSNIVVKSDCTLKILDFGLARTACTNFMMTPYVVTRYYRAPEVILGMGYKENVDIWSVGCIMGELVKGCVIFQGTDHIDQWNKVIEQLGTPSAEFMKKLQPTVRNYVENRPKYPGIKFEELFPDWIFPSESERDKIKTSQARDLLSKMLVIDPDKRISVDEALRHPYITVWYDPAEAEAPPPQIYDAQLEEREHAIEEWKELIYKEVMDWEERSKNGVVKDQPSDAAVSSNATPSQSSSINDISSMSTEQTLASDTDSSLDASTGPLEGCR

[7] = molecular target: Serine/threonine-protein kinase 26 (Homo sapiens) (UniProt Q9P289); test: Inhibition of human MST4 at 10 uM
Aurora kinase B = Aurora kinase B (Homo sapiens, UniProt Q96GD4); test: Inhibition of Aurora B up to 100 uM
Procedure, shortened: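 Buffer was HEPES-NaOH pH 7.5 with MgCl2, MnCl2, vanadate, DTT, PEG20000 and 1% DMSO. Run 80 min at 30 °C, quenched with 2% H3PO4, NaCl-washed, then scintillation-counted. IC50 fitted from 10 concentrations tested once each.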

[8] = molecular target: Serine/threonine-protein kinase Nek7 (Homo sapiens) (UniProt Q8TDX7); test: Inhibition of NEK7 at 10 uM
[9] = molecular target: Calcium/calmodulin-dependent protein kinase type 1 (Homo sapiens) (UniProt Q14012); test: Inhibition of CAMK1 at 10 uM
[10] = molecular target: Serine/threonine-protein kinase D1 (Homo sapiens) (UniProt Q15139); test: Inhibition of human PKD1 at 10 uM
Chain of Serine/threonine-protein kinase D1 (Homo sapiens) (Q15139 whole entry): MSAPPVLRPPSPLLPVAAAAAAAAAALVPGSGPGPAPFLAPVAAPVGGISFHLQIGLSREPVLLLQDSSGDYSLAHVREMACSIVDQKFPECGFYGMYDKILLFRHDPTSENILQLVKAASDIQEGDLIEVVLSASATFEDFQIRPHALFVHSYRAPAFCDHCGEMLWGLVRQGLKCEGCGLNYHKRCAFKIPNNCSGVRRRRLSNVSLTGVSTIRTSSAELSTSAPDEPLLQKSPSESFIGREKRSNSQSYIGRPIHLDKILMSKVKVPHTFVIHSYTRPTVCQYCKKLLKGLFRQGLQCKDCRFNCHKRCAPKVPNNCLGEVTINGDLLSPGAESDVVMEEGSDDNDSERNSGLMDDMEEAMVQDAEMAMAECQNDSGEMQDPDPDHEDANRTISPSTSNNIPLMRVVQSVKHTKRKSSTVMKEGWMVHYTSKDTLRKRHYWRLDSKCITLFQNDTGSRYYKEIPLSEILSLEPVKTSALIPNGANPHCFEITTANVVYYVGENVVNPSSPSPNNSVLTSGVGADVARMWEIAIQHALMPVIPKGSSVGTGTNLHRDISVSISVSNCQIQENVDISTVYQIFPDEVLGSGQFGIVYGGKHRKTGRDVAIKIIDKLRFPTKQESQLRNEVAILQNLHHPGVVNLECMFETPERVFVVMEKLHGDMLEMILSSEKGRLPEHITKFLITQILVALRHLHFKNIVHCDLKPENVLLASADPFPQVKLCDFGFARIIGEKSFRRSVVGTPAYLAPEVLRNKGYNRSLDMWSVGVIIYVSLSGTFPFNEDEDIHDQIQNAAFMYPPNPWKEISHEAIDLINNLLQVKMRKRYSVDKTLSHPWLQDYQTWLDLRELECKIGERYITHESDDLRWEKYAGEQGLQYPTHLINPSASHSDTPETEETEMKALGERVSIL

[11] = molecular target: Calcium/calmodulin-dependent protein kinase kinase 2 (Homo sapiens) (UniProt Q96RR4); test: Inhibition of human CAMKKbeta at 10 uM
Chain of Calcium/calmodulin-dependent protein kinase kinase 2 (Homo sapiens) (Q96RR4 2-588 limits assumed): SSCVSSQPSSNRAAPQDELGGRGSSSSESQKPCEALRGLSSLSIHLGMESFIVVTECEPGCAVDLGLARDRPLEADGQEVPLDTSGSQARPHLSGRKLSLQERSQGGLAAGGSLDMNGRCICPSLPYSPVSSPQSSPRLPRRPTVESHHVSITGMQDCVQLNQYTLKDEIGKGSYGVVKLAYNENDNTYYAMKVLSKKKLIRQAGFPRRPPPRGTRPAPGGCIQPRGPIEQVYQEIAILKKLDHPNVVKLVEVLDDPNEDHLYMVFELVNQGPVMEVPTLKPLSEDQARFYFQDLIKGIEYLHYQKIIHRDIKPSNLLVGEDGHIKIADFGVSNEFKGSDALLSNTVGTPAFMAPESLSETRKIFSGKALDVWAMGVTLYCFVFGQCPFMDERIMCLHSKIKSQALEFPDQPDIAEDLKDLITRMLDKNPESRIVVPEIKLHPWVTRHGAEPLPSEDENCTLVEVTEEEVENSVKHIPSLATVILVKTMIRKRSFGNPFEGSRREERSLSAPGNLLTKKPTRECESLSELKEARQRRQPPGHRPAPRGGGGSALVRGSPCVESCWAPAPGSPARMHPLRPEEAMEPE

[12] = molecular target: Serine/threonine-protein kinase Chk2 (Homo sapiens) (UniProt O96017); test: Inhibition of CHK2 at 10 uM
Chain of Serine/threonine-protein kinase Chk2 (Homo sapiens) (O96017 whole entry): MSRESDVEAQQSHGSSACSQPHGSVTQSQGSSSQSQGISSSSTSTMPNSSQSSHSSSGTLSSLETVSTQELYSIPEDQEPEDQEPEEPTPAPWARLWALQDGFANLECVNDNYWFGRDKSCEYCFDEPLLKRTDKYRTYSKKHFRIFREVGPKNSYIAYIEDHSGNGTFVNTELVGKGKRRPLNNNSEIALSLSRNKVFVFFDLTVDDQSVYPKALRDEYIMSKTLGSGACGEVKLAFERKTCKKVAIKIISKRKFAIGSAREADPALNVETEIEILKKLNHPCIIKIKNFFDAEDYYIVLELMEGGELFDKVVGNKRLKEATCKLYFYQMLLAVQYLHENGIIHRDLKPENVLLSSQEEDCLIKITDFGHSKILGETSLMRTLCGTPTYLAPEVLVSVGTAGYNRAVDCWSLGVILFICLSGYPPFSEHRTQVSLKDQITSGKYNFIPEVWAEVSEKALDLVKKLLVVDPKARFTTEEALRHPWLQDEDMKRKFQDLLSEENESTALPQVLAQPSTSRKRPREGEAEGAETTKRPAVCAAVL

[13] = molecular target: Fibroblast growth factor receptor 1 (Homo sapiens) (UniProt P11362); test: Inhibition of human FGFR1 at 10 uM
[14] = molecular target: Myosin light chain kinase, smooth muscle (Homo sapiens) (UniProt Q15746); test: Inhibition of smMLCK at 10 uM
[15] = molecular target: Tyrosine-protein kinase CSK (Homo sapiens) (UniProt P41240); test: Inhibition of CSK at 10 uM
[16] = molecular target: Mitogen-activated protein kinase 11 (Homo sapiens) (UniProt Q15759); test: Inhibition of SAPK2b at 10 uM
Chain of Mitogen-activated protein kinase 11 (Homo sapiens) (Q15759 whole entry): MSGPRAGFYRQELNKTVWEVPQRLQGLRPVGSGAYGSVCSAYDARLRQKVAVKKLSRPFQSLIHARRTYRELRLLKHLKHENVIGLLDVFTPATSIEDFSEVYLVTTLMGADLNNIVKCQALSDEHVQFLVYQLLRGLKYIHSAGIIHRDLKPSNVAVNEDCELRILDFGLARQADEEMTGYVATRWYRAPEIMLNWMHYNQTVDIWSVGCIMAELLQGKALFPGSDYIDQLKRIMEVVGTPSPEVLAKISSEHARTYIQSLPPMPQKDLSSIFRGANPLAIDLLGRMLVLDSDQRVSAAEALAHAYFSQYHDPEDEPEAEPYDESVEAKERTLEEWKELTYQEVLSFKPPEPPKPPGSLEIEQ

[17] = molecular target: Serine/threonine-protein kinase Nek2 (Homo sapiens) (UniProt P51955); test: Inhibition of NEK2a at 10 uM
[18] = molecular target: 3-phosphoinositide-dependent protein kinase 1 (PDPK1) (Homo sapiens) (UniProt O15530); test: Inhibition of PDK1 (delta 1-51) at 10 uM
[19] = molecular target: Mitogen-activated protein kinase 15 (Homo sapiens) (UniProt Q8TD08); test: Inhibition of ERK8 at 10 uM
[20] = molecular target: Calcium/calmodulin-dependent protein kinase kinase 1 (Homo sapiens) (UniProt Q8N5S9); test: Inhibition of human CAMKKalpha at 10 uM
[21] = molecular target: Cyclin-dependent kinase 2 (Homo sapiens) (UniProt P24941); test: Inhibition of CDK2/cyclin A at 10 uM
[22] = molecular target: Tyrosine-protein kinase Yes (Homo sapiens) (UniProt P07947); test: Inhibition of human YES1 at 10 uM
Chain of Tyrosine-protein kinase Yes (Homo sapiens) (P07947 2-543 limits assumed): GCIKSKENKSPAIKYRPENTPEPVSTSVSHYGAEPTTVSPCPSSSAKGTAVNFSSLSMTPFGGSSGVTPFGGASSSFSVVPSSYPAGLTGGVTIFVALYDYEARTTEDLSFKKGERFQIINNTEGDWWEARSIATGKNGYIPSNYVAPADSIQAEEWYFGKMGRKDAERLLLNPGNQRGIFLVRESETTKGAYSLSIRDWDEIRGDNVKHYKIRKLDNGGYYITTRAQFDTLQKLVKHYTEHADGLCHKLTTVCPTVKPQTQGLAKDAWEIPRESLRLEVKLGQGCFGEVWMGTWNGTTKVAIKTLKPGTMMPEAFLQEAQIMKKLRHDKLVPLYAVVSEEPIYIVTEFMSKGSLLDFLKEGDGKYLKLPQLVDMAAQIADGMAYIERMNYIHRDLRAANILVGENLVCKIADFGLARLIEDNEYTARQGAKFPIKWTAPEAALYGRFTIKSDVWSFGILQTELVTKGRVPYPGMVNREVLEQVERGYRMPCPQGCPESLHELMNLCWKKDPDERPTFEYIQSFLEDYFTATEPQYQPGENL

[23] = molecular target: Serine/threonine-protein kinase PLK1 (Homo sapiens) (UniProt P53350); test: Inhibition of human okadaic acid sensitive PLK1 at 10 uM
Chain of Serine/threonine-protein kinase PLK1 (Homo sapiens) (P53350 whole entry): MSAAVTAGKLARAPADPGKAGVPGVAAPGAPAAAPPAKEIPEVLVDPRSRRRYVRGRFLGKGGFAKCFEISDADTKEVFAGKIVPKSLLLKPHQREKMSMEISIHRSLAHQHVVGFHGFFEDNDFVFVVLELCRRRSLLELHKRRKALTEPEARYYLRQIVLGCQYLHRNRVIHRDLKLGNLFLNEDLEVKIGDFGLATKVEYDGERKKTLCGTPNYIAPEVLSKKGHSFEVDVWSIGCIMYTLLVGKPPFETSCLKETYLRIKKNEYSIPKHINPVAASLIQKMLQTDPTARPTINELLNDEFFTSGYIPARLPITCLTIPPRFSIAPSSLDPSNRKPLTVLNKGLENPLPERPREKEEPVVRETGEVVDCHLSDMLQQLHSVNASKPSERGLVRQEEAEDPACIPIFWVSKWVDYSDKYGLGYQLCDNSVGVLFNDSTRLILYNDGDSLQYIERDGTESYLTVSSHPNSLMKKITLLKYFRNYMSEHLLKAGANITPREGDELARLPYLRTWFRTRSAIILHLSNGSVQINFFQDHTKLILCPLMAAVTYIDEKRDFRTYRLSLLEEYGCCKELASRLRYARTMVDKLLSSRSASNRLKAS

[24] = molecular target: Mitogen-activated protein kinase 1 (Mus musculus) (UniProt P63085); test: Inhibition of mouse MAPK2 at 10 uM
Chain of Mitogen-activated protein kinase 1 (Mus musculus) (P63085 whole entry): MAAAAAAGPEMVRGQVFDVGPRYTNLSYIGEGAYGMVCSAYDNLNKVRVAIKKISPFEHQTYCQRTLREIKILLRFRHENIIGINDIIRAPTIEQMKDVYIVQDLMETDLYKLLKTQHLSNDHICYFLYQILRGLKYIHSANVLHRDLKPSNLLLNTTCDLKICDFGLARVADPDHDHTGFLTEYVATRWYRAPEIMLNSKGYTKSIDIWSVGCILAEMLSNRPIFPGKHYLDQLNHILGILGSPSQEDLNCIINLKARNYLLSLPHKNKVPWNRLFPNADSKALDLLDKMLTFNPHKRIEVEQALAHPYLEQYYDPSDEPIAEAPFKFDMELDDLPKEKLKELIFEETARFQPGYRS

[25] = molecular target: Maternal embryonic leucine zipper kinase (Homo sapiens) (UniProt Q14680); test: Inhibition of human MELK at 10 uM

inhibition [1]: inactive
SMILES: Nc1ncnc2ncn(CC(=O)c3ccccc3)c12

inhibition [2]: inactive | inhibition [3]: inactive | inhibition [4]: inactive | inhibition [5]: inactive | inhibition [6]: inactive | inhibition [7]: inactive | inhibition (Aurora kinase B): inactive | inhibition [8]: inactive | inhibition [9]: inactive | inhibition [10]: inactive | inhibition [11]: inactive | inhibition [12]: inactive | inhibition [13]: inactive | inhibition [14]: inactive | inhibition [15]: inactive | inhibition [16]: inactive | inhibition [17]: inactive | inhibition [18]: inactive | inhibition [20]: inactive | inhibition [21]: inactive | inhibition [22]: inactive | inhibition [23]: inactive | inhibition [24]: inactive | inhibition [25]: inactive
SMILES: Nc1ncnc2ncn(CC(=O)c3c[nH]c4ccccc34)c12
inhibition [19]: inactive

Source: ChEMBL document CHEMBL1137681, “Design, synthesis and characterization of N9/N7-substituted 6-aminopurines as VEGF-R and EGF-R inhibitors” (Eur J Med Chem, 2009)
